Measured values: ChEMBL document CHEMBL4251593, “Nontoxic combretafuranone analogues with high in vitro antibacterial activity” (Eur J Med Chem, 2018)
Converted amounts (≈) assume the structure as drawn. The source made the active and inactive calls. The calls are words filed in the database; no cut-off is given here.

Assays:
TERT-RPE1 [1] = experiment: Cytotoxicity against human RPE1 cells assessed as reduction in cell viability after 48 hrs by ATPlite-based luminescent assay; conditions: RPE-1, 48 h
Method in brief: (§1)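 Cells were grown […] with 10% FBS, glutamax, NEAA and pen/strep at 37 °C, 5% CO2. Media were DMEM for RPE-1, HepG2 and BJ (BJ plus 10 ng/ml bFGF), F-12K for PC3, and IMDM for K562/HL-60. Cells were seeded at 500 per well and dosed from DMSO at 12 concentrations, 40 µM to 1 nM, in triplicate. After 48 h, intracellular ATP was read by luminescence. ED50 was obtained by variable-slope nonlinear regression.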

BJ = experiment: Cytotoxicity against human BJ cells assessed as reduction in cell viability after 48 hrs by ATPlite-based luminescent assay; method in brief: as §1
K562 [2] = experiment: Cytotoxicity against human K562 cells assessed as reduction in cell viability after 48 hrs by ATPlite-based luminescent assay; conditions: K562, 48 h; method in brief: as §1
HL-60 [3] = experiment: Cytotoxicity against human HL60 cells assessed as reduction in cell viability after 48 hrs by ATPlite-based luminescent assay; conditions: HL-60, 48 h; method in brief: as §1
PC-3 [4] = experiment: Cytotoxicity against human PC3 cells assessed as reduction in cell viability after 48 hrs by ATPlite-based luminescent assay; conditions: PC-3, 48 h; method in brief: as §1
MCF7 = experiment: Cytotoxicity against human MCF7 cells assessed as reduction in cell viability after 48 hrs by ATPlite-based luminescent assay; conditions: MCF7, 48 h
HepG2 [5] = experiment: Cytotoxicity against human HepG2 cells assessed as reduction in cell viability after 48 hrs by ATPlite-based luminescent assay; conditions: HepG2, 48 h; method in brief: as §1
TERT-RPE1 [6] = experiment: Induction of apoptosis in human RPE1 cells assessed as caspase 3/7 activity after 24 hrs by caspase-glo luminescent assay; format: cell-based; conditions: RPE-1, 24 h
Method in brief: (§2)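 Cells were seeded at 500 per well in their growth media and exposed to 12 concentrations from 40 µM to 1 nM, delivered from DMSO, in triplicate. After 24 h, caspase-3/7 activity was read by Caspase-Glo luminescence. Data were normalized and ED50 was fitted by variable-slope nonlinear regression.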

K562 [7] = experiment: Induction of apoptosis in human K562 cells assessed as caspase 3/7 activity after 24 hrs by caspase-glo luminescent assay; format: cell-based; conditions: K562, 24 h; method in brief: as §2
HL-60 [8] = experiment: Induction of apoptosis in human HL60 cells assessed as caspase 3/7 activity after 24 hrs by caspase-glo luminescent assay; format: cell-based; conditions: HL-60, 24 h; method in brief: as §2
PC-3 [9] = experiment: Induction of apoptosis in human PC3 cells assessed as caspase 3/7 activity after 24 hrs by caspase-glo luminescent assay; format: cell-based; conditions: PC-3, 24 h; method in brief: as §2
HepG2 [10] = experiment: Induction of apoptosis in human HepG2 cells assessed as caspase 3/7 activity after 24 hrs by caspase-glo luminescent assay; format: cell-based; conditions: HepG2, 24 h; method in brief: as §2
Staphylococcus aureus [11] = experiment: Antibacterial activity against Staphylococcus aureus ATCC 6538 after 24 hrs by microdilution assay; format: functional; conditions: ATCC 6538, 24 h
Staphylococcus aureus [12] = experiment: Antibacterial activity against methicillin-resistant Staphylococcus aureus HK5996/08 clinical isolate after 24 hrs by microdilution assay; format: functional; conditions: HK5996/08, 24 h
[13] = tested on: Staphylococcus epidermidis; experiment: Antibacterial activity against Staphylococcus epidermidis HK6966/08 clinical isolate after 24 hrs by microdilution assay; format: functional; conditions: HK6966/08, 24 h
Enterococcus sp. [14] = experiment: Antibacterial activity against Enterococcus sp. HK14365/08 clinical isolate after 24 hrs by microdilution assay; format: functional; conditions: HK14365/08, 24 h
Escherichia coli [15] = experiment: Antibacterial activity against Escherichia coli ATCC 8739 after 24 hrs by microdilution assay; format: functional; conditions: ATCC 8739, 24 h
Method in brief: (§3)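 Broth microdilution in Mueller-Hinton medium buffered to pH 7.4 (±0.2), with DMSO as diluent at no more than 2% final. Compounds were tested as 2-fold serial dilutions from 2000 to 0.488 µmol/l. The inoculum was 0.5 McFarland (1.5×10^8 cfu/ml). Plates were held at 37 °C and read visually at 24 and 48 h. MIC was taken as 95% growth inhibition versus control, determined twice in duplicate.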

Klebsiella pneumoniae [16] = experiment: Antibacterial activity against Klebsiella pneumoniae HK11750/08 clinical isolate after 24 hrs by microdilution assay; format: functional; conditions: HK11750/08, 24 h
Klebsiella pneumoniae [17] = experiment: Antibacterial activity against Klebsiella pneumoniae HK14368/08 clinical isolate after 24 hrs by microdilution assay; format: functional; conditions: HK14368/08, 24 h
Pseudomonas aeruginosa [18] = experiment: Antibacterial activity against Pseudomonas aeruginosa ATCC 9027 after 24 hrs by microdilution assay; format: functional; conditions: ATCC 9027, 24 h; method in brief: as §3
Staphylococcus aureus [19] = experiment: Antibacterial activity against Staphylococcus aureus ATCC 6538 after 48 hrs by microdilution assay; format: functional; conditions: ATCC 6538, 48 h
Staphylococcus aureus [20] = experiment: Antibacterial activity against methicillin-resistant Staphylococcus aureus HK5996/08 clinical isolate after 48 hrs by microdilution assay; format: functional; conditions: HK5996/08, 48 h
[21] = tested on: Staphylococcus epidermidis; experiment: Antibacterial activity against Staphylococcus epidermidis HK6966/08 clinical isolate after 48 hrs by microdilution assay; format: functional; conditions: HK6966/08, 48 h
Enterococcus sp. [22] = experiment: Antibacterial activity against Enterococcus sp. HK14365/08 clinical isolate after 48 hrs by microdilution assay; format: functional; conditions: HK14365/08, 48 h
Escherichia coli [23] = experiment: Antibacterial activity against Escherichia coli ATCC 8739 after 48 hrs by microdilution assay; format: functional; conditions: ATCC 8739, 48 h; method in brief: as §3
Klebsiella pneumoniae [24] = experiment: Antibacterial activity against Klebsiella pneumoniae HK11750/08 clinical isolate after 48 hrs by microdilution assay; format: functional; conditions: HK11750/08, 48 h
Klebsiella pneumoniae [25] = experiment: Antibacterial activity against Klebsiella pneumoniae HK14368/08 clinical isolate after 48 hrs by microdilution assay; format: functional; conditions: HK14368/08, 48 h
Pseudomonas aeruginosa [26] = experiment: Antibacterial activity against Pseudomonas aeruginosa ATCC 9027 after 48 hrs by microdilution assay; format: functional; conditions: ATCC 9027, 48 h; method in brief: as §3
Candida albicans [27] = experiment: Antifungal activity against Candida albicans ATCC 44859 up to 1 mM after 24 to 48 hrs by microdilution assay; format: functional, organism-based
Method in brief: (§4)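 Fungal microdilution following modified CLSI M27-A3/M38-A2, in RPMI 1640 with L-glutamine and 0.165 M MOPS at pH 7.0, with DMSO no more than 2% final. Compounds were 2-fold serially diluted from 2000 to 0.488 µmol/l. The inoculum was 5×10^3 cfu/ml. Incubation was at 35 °C, read visually at 24/48 h (T. mentagrophytes at 72/120 h). MIC was IC80 for yeasts and IC50 for filamentous fungi, determined twice in duplicate.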

Candida albicans [28] = experiment: Antifungal activity against Candida albicans ATCC 90028 up to 1 mM after 24 to 48 hrs by microdilution assay; format: functional, organism-based; method in brief: as §4
Candida parapsilosis = experiment: Antifungal activity against Candida parapsilosis ATCC 22019 up to 1 mM after 24 to 48 hrs by microdilution assay; format: functional, organism-based; method in brief: as §4
Pichia kudriavzevii [29] = experiment: Antifungal activity against Candida krusei ATCC 6258 up to 1 mM after 24 to 48 hrs by microdilution assay; format: functional, organism-based; method in brief: as §4
Pichia kudriavzevii [30] = experiment: Antifungal activity against Candida krusei E28 clinical isolate up to 1 mM after 24 to 48 hrs by microdilution assay; format: functional, organism-based; method in brief: as §4
Candida tropicalis = experiment: Antifungal activity against Candida tropicalis 156 clinical isolate up to 1 mM after 24 to 48 hrs by microdilution assay; format: functional, organism-based; method in brief: as §4
Nakaseomyces glabratus = experiment: Antifungal activity against Candida glabrata 20/I clinical isolate up to 1 mM after 24 to 48 hrs by microdilution assay; format: functional, organism-based; method in brief: as §4
Clavispora lusitaniae = experiment: Antifungal activity against Candida lusitaniae 2446/I clinical isolate up to 1 mM after 24 to 48 hrs by microdilution assay; format: functional, organism-based; method in brief: as §4
Trichosporon asahii = experiment: Antifungal activity against Trichosporon asahii 1188 clinical isolate up to 1 mM after 24 to 48 hrs by microdilution assay; format: functional, organism-based; method in brief: as §4
Aspergillus fumigatus = experiment: Antifungal activity against Aspergillus fumigatus 231 up to 1 mM after 24 to 48 hrs by microdilution assay; format: functional, organism-based; method in brief: as §4
Lichtheimia corymbifera = experiment: Antifungal activity against Absidia corymbifera 272 up to 1 mM after 24 to 48 hrs by microdilution assay; format: functional, organism-based; method in brief: as §4
[31] = tested on: Trichophyton mentagrophytes; experiment: Antifungal activity against Trichophyton mentagrophytes 445 up to 1 mM after 72 to 120 hrs by microdilution assay; format: functional, organism-based; method in brief: as §4

SMILES: O=C1OC(CO)(CO)C(c2ccc(Br)cc2)=C1c1cccc(Cl)c1Cl
- IC50 (TERT-RPE1 [1]): > 40 µM
- IC50 (BJ): > 40 µM
- IC50 (K562 [2]): > 40 µM
- IC50 (HL-60 [3]): > 40 µM
- IC50 (PC-3 [4]): > 40 µM
- IC50 (MCF7): > 40 µM
- IC50 (HepG2 [5]): > 40 µM
- IC50 (TERT-RPE1 [6]): > 40 µM
- IC50 (K562 [7]): > 40 µM
- IC50 (HL-60 [8]): > 40 µM
- IC50 (PC-3 [9]): > 40 µM
- IC50 (HepG2 [10]): > 40 µM
- MIC95 (Staphylococcus aureus [11]): 15.6 µM (≈ 6.94 µg/mL)
- MIC95 (Staphylococcus aureus [12]): > 500 µM
- MIC95 [13]: 62.5 µM (≈ 27.8 µg/mL)
- MIC95 (Enterococcus sp. [14]): > 500 µM
- MIC95 (Escherichia coli [15]): > 500 µM
- MIC95 (Klebsiella pneumoniae [16]): > 500 µM
- MIC95 (Klebsiella pneumoniae [17]): > 500 µM
- MIC95 (Pseudomonas aeruginosa [18]): > 500 µM
- MIC95 (Staphylococcus aureus [19]): 31.2 µM (≈ 13.9 µg/mL)
- MIC95 (Staphylococcus aureus [20]): > 500 µM
- MIC95 [21]: 250 µM (≈ 111 µg/mL)
- MIC95 (Enterococcus sp. [22]): > 500 µM
- MIC95 (Escherichia coli [23]): > 500 µM
- MIC95 (Klebsiella pneumoniae [24]): > 500 µM
- MIC95 (Klebsiella pneumoniae [25]): > 500 µM
- MIC95 (Pseudomonas aeruginosa [26]): > 500 µM
- Activity (Candida albicans [27]): inactive
- Activity (Candida albicans [28]): inactive
- Activity (Candida parapsilosis): inactive
- Activity (Pichia kudriavzevii [29]): inactive
- Activity (Pichia kudriavzevii [30]): inactive
- Activity (Candida tropicalis): inactive
- Activity (Nakaseomyces glabratus): inactive
- Activity (Clavispora lusitaniae): inactive
- Activity (Trichosporon asahii): inactive
- Activity (Aspergillus fumigatus): inactive
- Activity (Lichtheimia corymbifera): inactive
- Activity [31]: inactive
